Reference: ChEMBL document CHEMBL5705905, “Pharmacological targeting of kinases MST1 and MST2 augments tissue repair and regeneration” (Sci Transl Med, 2016)
The source made the active and inactive calls. The rule behind the calls is not given here.

Tests used:
[1] = target: Leukocyte tyrosine kinase receptor (Homo sapiens) (UniProt P29376); assay: Inhibition of LTK (unknown origin) assessed as remaining activity at 1 uM by Kinome scan method relative to control
[2] = target: Tyrosine-protein kinase Fgr (Homo sapiens) (UniProt P09769); assay: Inhibition of FGR (unknown origin) assessed as remaining activity at 1 uM by Kinome scan method relative to control
[3] = target: NUAK family SNF1-like kinase 1 (Homo sapiens) (UniProt O60285); assay: Inhibition of ARK5 (unknown origin) assessed as remaining activity at 1 uM by Kinome scan method relative to control
Summary of the method: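 Active-site-dependent competition-binding (KINOMEscan) panel of 468 kinases, test compound at 1 μM (from a 10 mM DMSO stock). Read-out is ctrl% = (test signal − positive control signal)/(negative control signal − positive control signal) × 100. DMSO is the negative control (100%) and a control compound is the positive control (0%). Lower ctrl% means tighter binding.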

[4] = target: Serine/threonine-protein kinase D3 (Homo sapiens) (UniProt O94806); assay: Inhibition of PRKD3 (unknown origin) assessed as remaining activity at 1 uM by Kinome scan method relative to control
[5] = target: BDNF/NT-3 growth factors receptor (Homo sapiens) (UniProt Q16620); assay: Inhibition of TRKB (unknown origin) assessed as remaining activity at 1 uM by Kinome scan method relative to control
[6] = target: NUAK family SNF1-like kinase 2 (Homo sapiens) (UniProt Q9H093); assay: Inhibition of SNARK (unknown origin) assessed as remaining activity at 1 uM by Kinome scan method relative to control
[7] = target: Ephrin type-A receptor 4 (Homo sapiens) (UniProt P54764); assay: Inhibition of EPHA4 (unknown origin) assessed as remaining activity at 1 uM by Kinome scan method relative to control
[8] = target: Receptor-interacting serine/threonine-protein kinase 4 (Homo sapiens, UniProt P57078); assay: Binding affinity to RIPK4 (unknown origin) assessed as dissociation constant
[9] = target: Ribosomal protein S6 kinase alpha-4 (Homo sapiens) (UniProt O75676); assay: Inhibition of N-terminal kinase domain RPS6KA4 (unknown origin) assessed as remaining activity at 1 uM by Kinome scan method relative to control
[10] = target: Serine/threonine-protein kinase Nek7 (Homo sapiens) (UniProt Q8TDX7); assay: Inhibition of NEK7 (unknown origin) assessed as remaining activity at 1 uM by Kinome scan method relative to control
[11] = target: Serine/threonine-protein kinase LATS1 (Homo sapiens) (UniProt O95835); assay: Inhibition of LATS1 (unknown origin) assessed as remaining activity at 1 uM by Kinome scan method relative to control
[12] = target: Serine/threonine-protein kinase pim-3 (Homo sapiens) (UniProt Q86V86); assay: Inhibition of PIM3 (unknown origin) assessed as remaining activity at 1 uM by Kinome scan method relative to control
[13] = target: Mitogen-activated protein kinase kinase kinase 11 (Homo sapiens) (UniProt Q16584); assay: Inhibition of MLK3 (unknown origin) assessed as remaining activity at 1 uM by Kinome scan method relative to control
[14] = target: Leucine-rich repeat serine/threonine-protein kinase 2 (Homo sapiens) (UniProt Q5S007); assay: Inhibition of LRRK2 (unknown origin) assessed as remaining activity at 1 uM by Kinome scan method relative to control
Mus musculus [15] = assay: Protection against APAP induced liver injury in mouse assessed as cell death at 1 mg/kg, ip administered at 1.5 hrs in the presence of NAC relative to control; assay type: functional
[16] = target: Serine/threonine-protein kinase Nek1 (Homo sapiens) (UniProt Q96PY6); assay: Inhibition of NEK1 (unknown origin) assessed as remaining activity at 1 uM by Kinome scan method relative to control
[17] = target: Serine/threonine-protein kinase TAO2 (Homo sapiens) (UniProt Q9UL54); assay: Inhibition of TAOK2 (unknown origin) assessed as remaining activity at 1 uM by Kinome scan method relative to control
[18] = target: T1, Serine/threonine-protein kinase 3 (Homo sapiens, UniProt Q13188); assay: Binding affinity to MST2 (unknown origin) assessed as dissociation constant
T1 sequence (Q13188 whole entry): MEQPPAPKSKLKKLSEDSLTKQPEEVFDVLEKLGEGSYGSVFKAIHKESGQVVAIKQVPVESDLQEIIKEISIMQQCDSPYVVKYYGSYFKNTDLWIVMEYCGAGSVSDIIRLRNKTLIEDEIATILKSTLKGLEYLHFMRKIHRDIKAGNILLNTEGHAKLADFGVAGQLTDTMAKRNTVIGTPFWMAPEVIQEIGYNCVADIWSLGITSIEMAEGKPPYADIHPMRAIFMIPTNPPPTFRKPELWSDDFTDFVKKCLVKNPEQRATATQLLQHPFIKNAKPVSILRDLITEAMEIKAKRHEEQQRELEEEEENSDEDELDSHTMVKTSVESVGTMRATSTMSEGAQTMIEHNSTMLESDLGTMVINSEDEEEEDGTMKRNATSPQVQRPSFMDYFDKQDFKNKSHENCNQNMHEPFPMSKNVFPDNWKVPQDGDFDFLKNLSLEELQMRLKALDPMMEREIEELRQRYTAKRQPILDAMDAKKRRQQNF

[19] = target: Cyclin-dependent kinase 14 (Homo sapiens) (UniProt O94921); assay: Inhibition of PFTK1 (unknown origin) assessed as remaining activity at 1 uM by Kinome scan method relative to control
[20] = target: Tyrosine-protein kinase JAK2 (Homo sapiens) (UniProt O60674); assay: Inhibition of JAK2 JH1 domain (unknown origin) assessed as remaining activity at 1 uM by Kinome scan method relative to control
[21] = target: Ephrin type-B receptor 6 (Homo sapiens) (UniProt O15197); assay: Inhibition of EPHB6 (unknown origin) assessed as remaining activity at 1 uM by Kinome scan method relative to control
[22] = target: Serine/threonine-protein kinase PLK4 (Homo sapiens) (UniProt O00444); assay: Inhibition of PLK4 (unknown origin) assessed as remaining activity at 1 uM by Kinome scan method relative to control
HepG2 = assay: Induction of apoptosis in human HepG2 cells overexpressing MST2 assessed as necrosis cells at 3 uM by annexinV staining (Rvb =0.24 %); assay type: functional
[23] = target: Phosphatidylinositol 4-phosphate 5-kinase type-1 alpha (Homo sapiens) (UniProt Q99755); assay: Inhibition of PIP5K1A (unknown origin) assessed as remaining activity at 1 uM by Kinome scan method relative to control
[24] = system: Proto-oncogene tyrosine-protein kinase receptor Ret (Homo sapiens), P07949 [V804L]; assay: Inhibition of RET V804L (unknown origin) assessed as remaining activity at 1 uM by Kinome scan method relative to control
[25] = target: Focal adhesion kinase 1 (Homo sapiens) (UniProt Q05397); assay: Inhibition of FAK (unknown origin) assessed as remaining activity at 1 uM by Kinome scan method relative to control
Mus musculus [26] = assay: Protection against duct ligation-induced mouse assessed as low level in collagen deposition at 1 mg/kg, ip administration daily for 10 days by Sirius Red staining; assay type: functional, organism-based; conditions: Liver, time 10.0 day

Sequence of Serine/threonine-protein kinase D3 (Homo sapiens) (O94806 whole entry): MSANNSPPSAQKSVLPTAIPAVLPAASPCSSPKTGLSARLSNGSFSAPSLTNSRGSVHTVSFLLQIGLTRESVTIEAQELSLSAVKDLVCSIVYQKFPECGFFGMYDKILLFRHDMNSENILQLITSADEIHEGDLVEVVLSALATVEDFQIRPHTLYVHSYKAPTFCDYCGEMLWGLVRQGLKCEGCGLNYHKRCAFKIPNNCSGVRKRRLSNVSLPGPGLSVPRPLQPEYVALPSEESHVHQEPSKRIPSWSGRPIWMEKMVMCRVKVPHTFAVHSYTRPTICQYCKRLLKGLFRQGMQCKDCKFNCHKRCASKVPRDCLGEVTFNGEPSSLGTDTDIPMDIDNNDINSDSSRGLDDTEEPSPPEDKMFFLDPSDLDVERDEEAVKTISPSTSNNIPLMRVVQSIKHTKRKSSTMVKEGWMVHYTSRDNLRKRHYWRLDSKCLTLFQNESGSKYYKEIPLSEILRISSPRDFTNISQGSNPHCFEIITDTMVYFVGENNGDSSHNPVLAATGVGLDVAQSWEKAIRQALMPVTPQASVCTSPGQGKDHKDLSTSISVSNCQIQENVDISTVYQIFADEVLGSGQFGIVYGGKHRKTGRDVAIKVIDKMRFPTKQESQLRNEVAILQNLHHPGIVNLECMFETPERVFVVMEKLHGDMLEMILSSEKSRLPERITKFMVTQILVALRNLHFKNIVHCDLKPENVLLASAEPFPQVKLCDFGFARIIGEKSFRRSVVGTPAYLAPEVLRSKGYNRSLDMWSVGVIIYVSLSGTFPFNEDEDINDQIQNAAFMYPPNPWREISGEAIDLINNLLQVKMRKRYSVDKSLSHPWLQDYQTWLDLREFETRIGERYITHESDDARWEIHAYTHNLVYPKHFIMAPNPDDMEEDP
Sequence of Serine/threonine-protein kinase Nek7 (Homo sapiens) (Q8TDX7 whole entry, looked up): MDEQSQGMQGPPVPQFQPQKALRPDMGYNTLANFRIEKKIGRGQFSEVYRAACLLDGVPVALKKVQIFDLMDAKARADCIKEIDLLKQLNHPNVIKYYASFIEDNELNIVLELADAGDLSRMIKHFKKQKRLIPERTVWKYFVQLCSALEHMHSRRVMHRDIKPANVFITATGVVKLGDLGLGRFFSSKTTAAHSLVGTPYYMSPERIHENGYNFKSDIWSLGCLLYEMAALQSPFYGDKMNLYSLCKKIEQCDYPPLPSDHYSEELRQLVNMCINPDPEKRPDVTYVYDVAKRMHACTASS
Sequence of Ephrin type-B receptor 6 (Homo sapiens) (O15197 whole entry): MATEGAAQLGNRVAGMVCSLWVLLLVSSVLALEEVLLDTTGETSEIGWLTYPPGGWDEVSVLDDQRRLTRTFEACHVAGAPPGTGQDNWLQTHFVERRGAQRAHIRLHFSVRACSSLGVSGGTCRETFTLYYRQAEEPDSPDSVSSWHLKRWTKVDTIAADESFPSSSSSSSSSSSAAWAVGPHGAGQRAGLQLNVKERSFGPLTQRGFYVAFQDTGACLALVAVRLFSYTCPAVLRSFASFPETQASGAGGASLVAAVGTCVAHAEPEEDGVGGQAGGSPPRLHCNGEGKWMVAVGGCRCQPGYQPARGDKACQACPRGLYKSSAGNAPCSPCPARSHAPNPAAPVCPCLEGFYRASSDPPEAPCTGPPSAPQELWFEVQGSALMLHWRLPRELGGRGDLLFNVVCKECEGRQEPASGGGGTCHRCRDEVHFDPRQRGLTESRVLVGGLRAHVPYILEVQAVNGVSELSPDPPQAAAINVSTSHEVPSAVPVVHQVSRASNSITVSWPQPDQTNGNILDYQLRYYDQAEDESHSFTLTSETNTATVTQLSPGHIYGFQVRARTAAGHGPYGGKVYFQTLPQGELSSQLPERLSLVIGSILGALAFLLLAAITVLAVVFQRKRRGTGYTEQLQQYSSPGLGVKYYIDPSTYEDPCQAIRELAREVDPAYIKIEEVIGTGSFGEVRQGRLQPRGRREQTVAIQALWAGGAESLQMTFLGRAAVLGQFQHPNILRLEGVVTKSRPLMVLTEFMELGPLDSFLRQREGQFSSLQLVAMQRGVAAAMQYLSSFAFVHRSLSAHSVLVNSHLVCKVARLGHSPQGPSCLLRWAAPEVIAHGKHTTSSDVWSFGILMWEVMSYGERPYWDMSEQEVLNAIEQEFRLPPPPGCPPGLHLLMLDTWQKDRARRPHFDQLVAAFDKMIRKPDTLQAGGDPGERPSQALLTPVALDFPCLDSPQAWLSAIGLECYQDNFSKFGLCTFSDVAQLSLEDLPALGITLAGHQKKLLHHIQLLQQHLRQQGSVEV
Sequence of Leucine-rich repeat serine/threonine-protein kinase 2 (Homo sapiens) (Q5S007 whole entry): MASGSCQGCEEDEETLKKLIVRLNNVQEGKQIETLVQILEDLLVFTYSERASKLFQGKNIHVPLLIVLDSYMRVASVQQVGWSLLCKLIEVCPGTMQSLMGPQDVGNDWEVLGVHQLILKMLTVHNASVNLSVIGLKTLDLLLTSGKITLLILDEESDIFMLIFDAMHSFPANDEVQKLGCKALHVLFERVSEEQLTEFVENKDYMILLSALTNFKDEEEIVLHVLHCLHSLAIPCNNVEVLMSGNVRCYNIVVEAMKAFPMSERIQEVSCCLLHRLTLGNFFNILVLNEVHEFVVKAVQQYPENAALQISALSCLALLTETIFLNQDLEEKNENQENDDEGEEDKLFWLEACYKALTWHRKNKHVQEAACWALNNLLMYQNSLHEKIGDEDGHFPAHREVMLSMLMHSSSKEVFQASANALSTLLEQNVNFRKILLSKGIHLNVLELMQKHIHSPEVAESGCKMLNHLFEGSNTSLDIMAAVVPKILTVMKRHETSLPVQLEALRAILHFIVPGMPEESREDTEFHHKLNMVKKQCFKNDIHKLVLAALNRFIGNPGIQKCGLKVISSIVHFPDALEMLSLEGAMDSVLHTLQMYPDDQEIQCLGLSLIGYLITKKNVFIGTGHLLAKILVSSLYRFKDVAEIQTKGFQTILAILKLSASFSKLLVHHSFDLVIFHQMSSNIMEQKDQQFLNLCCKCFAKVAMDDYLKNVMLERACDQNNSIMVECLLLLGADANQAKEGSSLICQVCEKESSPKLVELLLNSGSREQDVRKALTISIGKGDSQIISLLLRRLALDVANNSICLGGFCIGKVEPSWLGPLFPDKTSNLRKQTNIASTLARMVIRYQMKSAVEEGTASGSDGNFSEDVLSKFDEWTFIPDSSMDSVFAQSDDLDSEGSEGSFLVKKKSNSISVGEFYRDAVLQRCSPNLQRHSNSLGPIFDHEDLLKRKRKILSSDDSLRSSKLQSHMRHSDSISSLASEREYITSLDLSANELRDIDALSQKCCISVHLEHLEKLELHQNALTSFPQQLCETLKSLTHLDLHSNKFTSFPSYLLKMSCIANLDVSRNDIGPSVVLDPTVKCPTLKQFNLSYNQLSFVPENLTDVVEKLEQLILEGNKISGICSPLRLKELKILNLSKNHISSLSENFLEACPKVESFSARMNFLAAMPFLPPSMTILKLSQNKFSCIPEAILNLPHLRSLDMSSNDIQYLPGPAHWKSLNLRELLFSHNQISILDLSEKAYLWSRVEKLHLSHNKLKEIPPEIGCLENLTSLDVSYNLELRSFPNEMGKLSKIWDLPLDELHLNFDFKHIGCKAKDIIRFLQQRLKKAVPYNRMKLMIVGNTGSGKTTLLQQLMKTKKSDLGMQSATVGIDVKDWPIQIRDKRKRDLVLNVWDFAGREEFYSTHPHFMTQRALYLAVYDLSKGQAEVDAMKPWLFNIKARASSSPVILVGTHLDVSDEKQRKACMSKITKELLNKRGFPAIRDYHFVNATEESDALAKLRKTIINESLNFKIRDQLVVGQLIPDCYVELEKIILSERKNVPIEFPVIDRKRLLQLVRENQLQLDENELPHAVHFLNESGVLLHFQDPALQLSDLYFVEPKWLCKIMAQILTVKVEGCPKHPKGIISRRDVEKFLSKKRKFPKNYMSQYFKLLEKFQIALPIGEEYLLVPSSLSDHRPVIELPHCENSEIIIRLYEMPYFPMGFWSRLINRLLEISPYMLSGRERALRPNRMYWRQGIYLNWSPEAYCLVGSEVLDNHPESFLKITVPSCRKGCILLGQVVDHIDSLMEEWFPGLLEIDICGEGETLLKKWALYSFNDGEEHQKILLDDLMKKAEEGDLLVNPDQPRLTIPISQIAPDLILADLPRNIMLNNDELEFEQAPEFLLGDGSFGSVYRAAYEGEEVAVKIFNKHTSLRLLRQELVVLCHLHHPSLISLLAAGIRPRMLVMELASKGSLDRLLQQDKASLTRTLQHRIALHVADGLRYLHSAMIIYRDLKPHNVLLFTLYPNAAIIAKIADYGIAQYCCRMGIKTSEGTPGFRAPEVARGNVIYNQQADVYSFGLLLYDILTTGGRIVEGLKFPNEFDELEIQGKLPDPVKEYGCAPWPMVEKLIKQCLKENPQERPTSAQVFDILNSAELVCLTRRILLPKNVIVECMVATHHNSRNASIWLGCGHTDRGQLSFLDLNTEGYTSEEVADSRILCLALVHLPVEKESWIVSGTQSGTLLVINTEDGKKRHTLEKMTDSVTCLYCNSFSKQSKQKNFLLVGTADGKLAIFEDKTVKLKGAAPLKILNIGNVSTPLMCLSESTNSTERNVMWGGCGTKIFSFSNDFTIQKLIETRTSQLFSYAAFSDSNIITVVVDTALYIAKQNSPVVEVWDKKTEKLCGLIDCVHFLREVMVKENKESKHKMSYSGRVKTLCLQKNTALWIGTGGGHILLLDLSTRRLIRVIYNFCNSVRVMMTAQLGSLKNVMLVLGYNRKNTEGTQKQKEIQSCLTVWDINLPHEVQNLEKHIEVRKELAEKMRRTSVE

CN1C(=O)c2sccc2N(C)c2nc(Nc3ccc(S(N)(=O)=O)cc3)ncc21 was tested, and the Activity [1] was 100%, the Activity [2] was 56% and the Activity [3] was 96%. It also gave an Activity [4] of 65%, an Activity [5] of 35% and an Activity [6] of 12%. The Activity [7] was 100%, the Kd [8] was 140 nM and the Activity [9] was 81%. The Activity [10] was 88%, the Activity [11] was 100% and the Activity [12] was 100%. The Activity [13] was 100%, the Activity [14] was 37% and the Activity (Mus musculus [15]) was 100%. It also gave an Activity [16] of 95%, an Activity [17] of 3.4% and a Kd [18] of 11 nM. For the same compound, the Activity [19] was 100%, the Activity [20] was 15% and the Activity [21] was 100%. It also gave an Activity [22] of 14%, an Activity (HepG2) of 0.27% and an Activity [23] of 100%. The Activity [24] was 78%, the Activity [25] was 96% and the Activity (Mus musculus [26]) was “Active”.
